The values below come from ChEMBL document CHEMBL5335820, “Novel quinolinepiperazinyl-aryltetrazoles targeting the blood stage of Plasmodium falciparum” (RSC Med Chem, 2024).

Activity calls are given as the source filed them. No cut-off for these calls is given here.

Test [1] relates to Plasmodium falciparum. Put plainly: Synergistic antiplasmodial activity against multidrug-resistant Plasmodium falciparum Cam3.1R539T infected in human erythrocytes at 8 times IC50 concentration incubated for 72 hrs in presence of mefloquine by SYBR green I staining based fluorescence assay. Format: functional, organism-based. The following applies: Erythrocyte. An outline of the steps:
(§1)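 P. falciparum Cam3.1R539T in O+ human erythrocytes, 1% parasitemia, 2% haematocrit. 8× IC50 stocks of test compound and standard drug were mixed at molar ratios 4:1, 3:2, 2:3 and 1:4, then serially diluted two-fold. Plates were incubated 72 h at 37 °C and read by SYBR Green I lysis. Controls were 0.4% DMSO (100% growth) and 4 μM chloroquine (0% growth). ΣFIC = FICA + FICB; <1 synergistic, 1.0–2.0 additive, >2.0 antagonistic.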

The subject of test [2] is Plasmodium falciparum. Put plainly: Antiplasmodial activity against chloroquine resistant schizont stage Plasmodium falciparum INDO infected in human erythrocytes assessed as decrease in parasitemia at 5.62 uM incubated for 4 hrs by time-kill kinetics based FACS analysis. It is filed as functional, organism-based. The following applies: Erythrocyte. An outline of the steps: (§2)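 PfINDO early schizonts (32–36 h post-invasion) and late schizonts (42–45 h post-invasion) were exposed to 5.62 or 4.30 μM for up to 16 h, washed at 4 h intervals, then cultured drug-free to a total of 96 h. Parasitemia was counted by FACS on 10^5 cells at the end of the second cycle; schizont rupture was checked microscopically.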

Test [3] deals with Plasmodium falciparum. In words: Antiplasmodial activity against chloroquine resistant schizont stage Plasmodium falciparum INDO infected in human erythrocytes assessed as prevention of schizont rupture at 5.62 uM incubated for 4 hrs by time-kill kinetics based FACS analysis. The following applies: Erythrocyte. Format: functional, organism-based. The essentials: as §2
Test [4] relates to Plasmodium falciparum. In words: Antiplasmodial activity against chloroquine resistant ring stage Plasmodium falciparum INDO infected in human erythrocytes assessed as reduction in parasitemia at 2.25 uM incubated for 12 hrs by time-kill kinetics based FACS analysis relative to control. Format: functional, Erythrocyte. Also noted: scale not given: the % may be the effect or the level left. An outline of the steps:
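PfINDO rings were exposed to 2.25 or 1.79 μM, with compound washed out by centrifugation at 12, 24, 36, 48 or 57 h. Cultures were then grown drug-free to a total of 96 h. Parasitemia at the end of the second cycle was counted by FACS on 10^5 cells.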

The test system of test [5] is Plasmodium falciparum. Put plainly: Antiplasmodial activity against chloroquine resistant schizont stage Plasmodium falciparum INDO infected in human erythrocytes assessed as prevention of schizont rupture at 4.30 uM incubated for 4 hrs by time-kill kinetics based FACS analysis. It is filed as functional, organism-based. The following applies: Erythrocyte, dose 4.3 µM. The essentials: as §2

Test [6] deals with Plasmodium falciparum. In words: Antagonistic antiplasmodial activity against multidrug-resistant Plasmodium falciparum Cam3.1R539T infected in human erythrocytes at 8 times IC50 concentration incubated for 72 hrs in presence of mefloquine by SYBR green I staining based fluorescence assay. The following applies: Erythrocyte. Format: functional, organism-based. An outline of the steps:
as §1

For test [7], the system named is Plasmodium falciparum. In words: Additive antiplasmodial activity against multidrug-resistant Plasmodium falciparum Cam3.1R539T infected in human erythrocytes at 8 times IC50 concentration incubated for 72 hrs in presence of pyrimethamine by SYBR green I staining based fluorescence assay. Format: functional, organism-based. The following applies: Erythrocyte. The essentials:
as §1

On to `Clc1ccc2c(N3CCN(CCCn4nnc(-c5ccc(Br)cc5)n4)CC3)ccnc2c1`, for which the outcome in test [1], in test [2] and in test [3] was Active. Moreover, in test [4], the Activity was roughly 22%.

Consider `O=C(Cn1nnc(-c2cccc([N+](=O)[O-])c2)n1)N1CCN(c2ccnc3cc(Cl)ccc23)CC1`, for which the result in test [5] was inactive. The outcome in test [6] and in test [7] was Active.
